NR1D1 modulator – modulators of human Rev-erb alpha DNA binding | activity, % at 10 µM | Rev-erbα–FITC-DNA binding, fluorescence polarization, 90 min | P20393 | actives 0.79% (n = 370,000) | AID 1259318;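 active means activity above about 14%, limit read from the data; passing the limit was not always enough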
PG9 Ab binder – binds the HIV-1 gp120 antibody PG9; TR-FRET gp120-PG9 antibody binding; inhibition, % at 6.7 µM; actives 0.43% (n = 360,000); AID 624416; in the data active means inhibition above about 8.5%
NR2E3 ag-1 – NR2E3 (human) agonism; Q9Y5X4; GST-NR2E3/biotin-RetCOR TR-FRET, 1536-well; inhibition of corepressor binding, % at 4.78 µM; actives 0.12% (n = 320,000); AID 2300;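 active means percent inhibition above the cutoff of mean plus 3 SD of all tested compounds, set per screening campaign, cut at about 20% in these data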
Target sequence (Q9Y5X4 whole entry, looked up): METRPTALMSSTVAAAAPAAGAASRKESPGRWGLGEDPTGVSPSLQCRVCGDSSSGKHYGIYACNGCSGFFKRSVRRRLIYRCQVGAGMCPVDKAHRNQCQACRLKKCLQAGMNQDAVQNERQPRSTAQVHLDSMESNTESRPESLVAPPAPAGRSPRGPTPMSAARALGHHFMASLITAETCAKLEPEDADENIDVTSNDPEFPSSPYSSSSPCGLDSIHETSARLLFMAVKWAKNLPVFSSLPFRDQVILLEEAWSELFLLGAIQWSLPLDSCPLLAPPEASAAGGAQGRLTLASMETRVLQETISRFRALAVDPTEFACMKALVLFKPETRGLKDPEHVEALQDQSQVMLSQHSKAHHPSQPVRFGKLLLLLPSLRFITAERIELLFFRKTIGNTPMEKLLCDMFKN
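Format: 1536-well format; test system: GST-NR2E3 and biotin-RetCOR proteins; read-out basis: percent inhibition of TR-FRET ratio; timing: 5 h incubation at 4 °C; detection: time-resolved FRET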
GalR3 antagonist – human GalR3 antagonism; actives 0.44% (n = 360,000); AID 651719; inhibition, % at 3 µM; HEK293 GalR3-CNG cAMP membrane potential fluorescence; galR3 body fused to GalR1 C-terminus; O60755;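 active means inhibition above the screen-wide average plus 3 SD, cut at about 13% in these data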;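 further: forskolin and galanin both at EC90 stimulate the cells; cAMP rise reported by CNG channel membrane potential dye signal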
Target sequence (O60755 1-299 limits assumed): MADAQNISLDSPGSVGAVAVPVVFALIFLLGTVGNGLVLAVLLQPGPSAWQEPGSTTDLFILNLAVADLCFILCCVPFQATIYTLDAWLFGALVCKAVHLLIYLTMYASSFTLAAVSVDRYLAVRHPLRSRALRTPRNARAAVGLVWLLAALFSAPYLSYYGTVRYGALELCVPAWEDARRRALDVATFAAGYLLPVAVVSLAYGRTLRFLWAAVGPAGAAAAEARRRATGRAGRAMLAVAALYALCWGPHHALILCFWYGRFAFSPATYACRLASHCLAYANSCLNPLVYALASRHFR
NR2E3 ag-2 – agonists of human NR2E3 nuclear receptor; inhibition of corepressor binding, % at 3.98 µM; actives 0.35% (n = 360,000); Q9Y5X4; CHO-S Gal4-NCOR/VP16-NR2E3 two-hybrid, luciferase;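 active means inhibition above the mean of all tested compounds plus 3 SD, cut at about 70% in these data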;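 further: higher means lower luciferase signal from less NR2E3 corepressor binding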
NR1D1 mod conf – confirmation of modulators of human Rev-erb alpha DNA binding | shares compounds with NR1D1 modulator | Rev-erb alpha FITC-DNA binding, fluorescence polarization, 90 min | activation, % at 25 µM | actives 61% (n = 3,000) | AID 1259319;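 active means activation at or above a set limit, or at least 3 SD above the negative control mean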
RORg DNA counter – counter-screen for Rev-erb alpha modulators: RORgamma DNA binding. shares compounds with NR1D1 modulator. purified RORgamma protein-FITC-DNA binding, fluorescence polarization. IC50, µM. actives 8% (n = 910);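 active means Compounds whose fitted half-maximal concentration for disrupting protein-DNA binding is below 10 micromolar; the record names Rev-erb in its text, so the target is in doubt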
Of the large screens only hits and unclear results are named; the others gave an inactive call (follow-up assays come after a bar, where shown). A selection: hits, their analogues and other compounds. The true share with any hit is near 1.8%.

O=C1CC(c2cccc(Cl)c2)Cc2nc(N3CCN(c4ccccc4)CC3)ncc21 (stereo unspecified)	NR1D1 modulator 36.7 | NR1D1 mod conf 19.3
COc1ccc(-c2nnc3ccc(SCC(=O)Nc4nccs4)nn23)cc1OC	none
COc1cc(-c2nn3c(COc4ccccc4)nnc3s2)cc(OC)c1OC	NR1D1 modulator 45 | NR1D1 mod conf 44 | RORg DNA counter inactive
Cc1ccc(CN2CCc3c(OCc4ccc(F)cc4)cccc3C2=O)cc1	none
COc1cc(OC)cc(-n2c3nc4ccccc4nc3c3c(=O)n(CC4CCCO4)cnc32)c1 (stereo unspecified)	NR1D1 modulator 299.8 (no result: NR2E3 ag-2) | NR1D1 mod conf 142.4 | RORg DNA counter inactive
Cc1ccc[n+](-c2nc([O-])sc2/C=N/Nc2ccc([N+](=O)[O-])cc2)c1	NR1D1 modulator 26.5 | NR1D1 mod conf inactive
COc1ccc(CNc2ncnc3cc(Cl)ccc23)cc1	none
Cc1ccc(C)c(NC(=S)N2CCN(c3cccc(C(F)(F)F)c3)CC2)c1	none
O=C1c2ccccc2NC(c2ccc(-c3ccccc3F)o2)N1O (stereo unspecified)	NR1D1 modulator 24 | NR1D1 mod conf 21
Cc1cc(C)c2c(C)c(C(=O)NCc3ccc(S(N)(=O)=O)cc3)oc2c1	NR1D1 modulator 28 | NR1D1 mod conf 20
Cc1nn(C)c(C)c1NC(=O)CSc1nc(-c2ccccc2Cl)nc2c1cnn2-c1ccccc1	NR1D1 modulator 102 | NR1D1 mod conf 92 | RORg DNA counter 6.8
O=S(=O)(N1CCCCC1)N1CCN(CC(O)COc2ccc3cc(Br)ccc3c2)CC1 (stereo unspecified)	NR1D1 modulator 99.7, PG9 Ab binder 12.4 | NR1D1 mod conf 49.1 | RORg DNA counter inactive
CCCCOc1cccc(C(=O)NCCc2ccccc2-c2ccccc2CCC(=O)NCc2ccccc2)c1	none (no result: PG9 Ab binder, NR2E3 ag-1, GalR3 antagonist, NR2E3 ag-2)
CCOC(=O)c1sc(NC(=O)CSc2nc3c(c(-c4ccc(OC)cc4)c2C#N)CCCC3)c(C#N)c1C	NR1D1 modulator 31.7 | NR1D1 mod conf 21.9
C#CCNC(=O)C[C@H]1C[C@@]2(C(=O)OC)C(=C[C@H](C(C)C)O[C@@H]2C2CC2)N(Cc2ccc3c(c2)OCO3)C1=O	none (no result: PG9 Ab binder, NR2E3 ag-1, GalR3 antagonist, NR2E3 ag-2)
CCOC(=O)CNC(=O)CSc1nc2c(C)cccc2cc1CC	none
c1cc2cc(CNc3nc(NCC4CC4)nc4ccsc34)ccc2o1	none (no result: NR2E3 ag-1)
CN1C(=O)c2cccc(NCCCN3C(=O)c4ccccc4C3=O)c2C1=O	NR1D1 modulator 46.2 | NR1D1 mod conf 19.1
CCCCNC(=O)C[C@@H]1C(=O)N2CCCC3=C2[C@@]1(C(=O)OCC)CCC3	none (no result: PG9 Ab binder, NR2E3 ag-1, GalR3 antagonist, NR2E3 ag-2)
CC(=O)c1ccc(N2CCN(S(=O)(=O)c3ccc4c(c3)CC(C)N4C(=O)C3CC3)CC2)cc1 (stereo unspecified)	NR1D1 modulator 31 | NR1D1 mod conf 24
CCc1cc2cccc(C)c2nc1SCC(=O)NC1CCCC1	NR1D1 modulator 21 | NR1D1 mod conf inactive
COc1ccccc1CNc1nc(NCC2CC2)nc2ccsc12	none (no result: NR2E3 ag-1)
COc1ccccc1CNC(=O)c1c(O)c2cc(OC)c(OC)cc2[nH]c1=O	NR1D1 modulator 28.5 | NR1D1 mod conf 19.2
O=S1(=O)c2ccc(N3CCN(Cc4ccccc4F)CC3)cc2Oc2ccccc2CN1Cc1cn(Cc2cccc(F)c2)nn1	none (no result: PG9 Ab binder, NR2E3 ag-1, GalR3 antagonist, NR2E3 ag-2)
Cc1ccc(S(=O)(=O)c2nnn3c2nc(N2CCN(c4ccccn4)CC2)c2ccccc23)cc1C	NR1D1 modulator 72 | NR1D1 mod conf 62 | RORg DNA counter inactive
O=C1C(NC(=O)C(F)(F)Br)CCCCN1Cc1cccc(C(F)(F)F)c1 (stereo unspecified)	none (no result: PG9 Ab binder, NR2E3 ag-1, GalR3 antagonist, NR2E3 ag-2)
CCCCN(C(=O)c1ccco1)c1nnc(-c2cc(OC)c(OC)c(OC)c2)s1	NR1D1 modulator 99 | NR1D1 mod conf inactive
COc1ccc(CN(C)C(=O)c2ccc(COc3ccccc3)cc2)c(OC)c1	none
COCCCNC(=S)N1CCN(c2nc(-c3ccc(F)cc3)cs2)CC1	none
COC(=O)c1cc(S(=O)(=O)N2CCN(c3ccccc3Cl)CC2)cn1C	none (no result: PG9 Ab binder, NR2E3 ag-1, GalR3 antagonist, NR2E3 ag-2)
N#CCNC(=O)c1nn2c(C(F)(F)F)cc(-c3ccccc3)nc2c1Br	NR1D1 modulator 56.7 | NR1D1 mod conf 31.2 | RORg DNA counter inactive
O=C(Cc1ccccc1F)N1CCC(n2nnc3ncccc32)CC1	none (no result: PG9 Ab binder, NR2E3 ag-1, GalR3 antagonist, NR2E3 ag-2)
COc1ccc(-c2cc(-c3cccnc3)c(C#N)c(N)n2)cc1	NR1D1 modulator 40 | NR1D1 mod conf 36 | RORg DNA counter inactive
COc1ccc(-c2cc(-c3ccc(O)cc3)nc(N)c2C#N)cc1	none
COc1ccc(S[C@]2(C(=O)N3CCN(C(C)=O)CC3)CC(=O)N(C(=O)/C=C/c3ccccc3)[C@@H]2c2ccc(OC)cc2)cc1	none (no result: PG9 Ab binder, NR2E3 ag-1, GalR3 antagonist, NR2E3 ag-2)
CCCNC(=O)c1ccc(N2CCC3(CC2)CC(c2ccccc2)=NO3)c(NC(=O)c2ccco2)c1	none
COc1ccc(C(=O)Nc2ccc(-c3ccc(NC(=O)c4ccc(OC)cc4)c(OC)c3)cc2OC)cc1	NR1D1 modulator 29 | NR1D1 mod conf inactive
O=C(CSc1ncccn1)Nc1cccc(S(=O)(=O)N2CCOCC2)c1	none (no result: NR2E3 ag-1)
Cc1ccc2nc(-c3cccnc3SCC(=O)N3c4ccccc4CC3C)[nH]c2c1 (stereo unspecified)	NR1D1 modulator 33 | NR1D1 mod conf 20
Nc1ccn([C@@H]2O[C@H](C(=O)N[C@H](Cc3ccccc3)C(=O)N3CCN(CCO)CC3)[C@@H](O)[C@H]2O)c(=O)n1	none (no result: NR2E3 ag-1, NR2E3 ag-2)
CC(=O)c1cccc(NC(=O)c2csc(-n3nc(C)cc3C(F)(F)F)n2)c1	NR1D1 modulator 78 | NR1D1 mod conf 70 | RORg DNA counter inactive
CCCCNS(=O)(=O)CC1NCc2cc(F)ccc21 (stereo unspecified)	none (no result: PG9 Ab binder, NR2E3 ag-1, GalR3 antagonist, NR2E3 ag-2)
CCOc1ccccc1N=Cc1c(O)c2ccccc2oc1=O	NR1D1 modulator 36 | NR1D1 mod conf inactive
NC(=NC(=O)/C=C/c1ccccc1Br)N(CC#Cc1ccccc1)CC#Cc1ccccc1	none (no result: PG9 Ab binder, NR2E3 ag-1, GalR3 antagonist, NR2E3 ag-2)
COc1ccc(-c2cc(NC(=O)Cc3c(C)[nH]c4ccccc34)ccc2Nc2cccnc2)cc1F	none (no result: NR2E3 ag-1, NR2E3 ag-2)
COc1ccccc1NS(=O)(=O)c1ccc2c(c1)NC(=O)C(C)S2 (stereo unspecified)	none
O=C(CCCOc1ccc(Cl)cc1Cl)NNC(=O)c1ccc(NC(=O)c2ccccc2)cc1	NR1D1 modulator 74 | NR1D1 mod conf 99 | RORg DNA counter inactive
COc1ccc(-c2ccc(-c3noc(-c4ccccc4)n3)c(OC)n2)cc1	NR1D1 modulator 22 | NR1D1 mod conf 18
CCC(=O)c1ccc(N2CCN(S(=O)(=O)c3ccccc3)CC2)c(F)c1	NR1D1 modulator 23 | NR1D1 mod conf 46 | RORg DNA counter inactive

Screening data deposited in PubChem BioAssay by several laboratories.
